Results from ChEMBL document CHEMBL4011624, “The 1,2,4-Triazolo[4,3-a]pyrazin-3-one as a Versatile Scaffold for the Design of Potent Adenosine Human Receptor Antagonists. Structural Investigations to Target the A2A Receptor Subtype” (J Med Chem, 2017).
The source made the active and inactive calls. The calls are words filed in the database; no cut-off is given here.

Assays:
[1] = biological target: T1, Adenosine receptor A1 (Homo sapiens, UniProt P30542); experiment: Displacement of [3H]CCPA from human adenosine receptor A1 expressed in CHO cell membranes after 3 hrs by microbeta scintillation counting method
T1 sequence (P30542 whole entry): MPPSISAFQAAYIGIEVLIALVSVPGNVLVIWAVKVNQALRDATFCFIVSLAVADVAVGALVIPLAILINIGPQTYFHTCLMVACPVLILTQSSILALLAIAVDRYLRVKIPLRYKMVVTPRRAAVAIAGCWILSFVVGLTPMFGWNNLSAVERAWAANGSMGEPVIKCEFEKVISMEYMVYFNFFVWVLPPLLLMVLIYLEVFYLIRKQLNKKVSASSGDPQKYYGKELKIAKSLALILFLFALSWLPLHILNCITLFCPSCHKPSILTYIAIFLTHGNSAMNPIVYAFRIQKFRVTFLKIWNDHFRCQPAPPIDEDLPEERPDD

[2] = biological target: T2, Adenosine receptor A2b (Homo sapiens, UniProt P29275); experiment: Antagonist activity at human adenosine receptor A2B expressed in CHO cell membranes assessed as inhibition of NECA-induced increase of cAMP accumulation preincubated for 10 mins followed by NECA addition measured after 10 mins by GloSensor cAMP assay; format: functional, cell-based
T2 sequence (P29275 whole entry): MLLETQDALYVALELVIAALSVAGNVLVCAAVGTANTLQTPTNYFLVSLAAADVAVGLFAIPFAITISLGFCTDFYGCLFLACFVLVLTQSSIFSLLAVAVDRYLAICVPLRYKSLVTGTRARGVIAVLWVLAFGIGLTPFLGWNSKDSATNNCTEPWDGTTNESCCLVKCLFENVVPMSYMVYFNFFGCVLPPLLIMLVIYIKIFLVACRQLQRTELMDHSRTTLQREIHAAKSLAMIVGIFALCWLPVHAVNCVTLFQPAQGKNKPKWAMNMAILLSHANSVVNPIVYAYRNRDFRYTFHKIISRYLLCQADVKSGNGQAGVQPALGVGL
In short: (§1)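 Receptors stably transfected in CHO cells. Antagonism read as inhibition of the NECA-stimulated rise in cAMP levels. IC50 values were derived from dose-response curves.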

[3] = biological target: T3, Adenosine receptor A3 (Homo sapiens, UniProt P0DMS8); experiment: Displacement of [3H]HEMADO from human adenosine receptor A3 expressed in CHO cell membranes after 3 hrs by microbeta scintillation counting method
T3 sequence (P0DMS8 whole entry): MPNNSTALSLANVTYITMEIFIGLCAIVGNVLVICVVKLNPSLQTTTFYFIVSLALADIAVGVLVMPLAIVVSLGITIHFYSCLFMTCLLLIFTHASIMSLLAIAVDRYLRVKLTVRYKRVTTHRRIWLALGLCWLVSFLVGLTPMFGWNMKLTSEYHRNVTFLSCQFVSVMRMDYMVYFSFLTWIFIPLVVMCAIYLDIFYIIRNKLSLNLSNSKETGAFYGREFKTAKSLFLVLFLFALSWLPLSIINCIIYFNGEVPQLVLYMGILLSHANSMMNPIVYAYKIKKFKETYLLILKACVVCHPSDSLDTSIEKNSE

[4] = biological target: T4, Adenosine receptor A2a (Homo sapiens, UniProt P29274); experiment: Displacement of [3H]NECA from human adenosine receptor A2A expressed in CHO cell membranes after 3 hrs by microbeta scintillation counting method
T4 sequence (P29274 whole entry): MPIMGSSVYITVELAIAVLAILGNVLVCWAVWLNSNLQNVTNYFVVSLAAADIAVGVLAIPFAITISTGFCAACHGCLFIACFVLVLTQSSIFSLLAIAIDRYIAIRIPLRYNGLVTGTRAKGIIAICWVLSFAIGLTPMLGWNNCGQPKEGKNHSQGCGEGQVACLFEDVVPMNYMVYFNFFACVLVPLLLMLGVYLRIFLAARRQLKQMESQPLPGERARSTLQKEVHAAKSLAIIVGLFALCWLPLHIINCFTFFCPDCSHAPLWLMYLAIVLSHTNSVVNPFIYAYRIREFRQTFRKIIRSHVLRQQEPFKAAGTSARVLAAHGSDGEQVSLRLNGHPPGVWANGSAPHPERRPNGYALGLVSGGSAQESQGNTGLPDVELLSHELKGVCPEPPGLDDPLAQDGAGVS

[5] = biological target: T4, Adenosine receptor A2a; experiment: Antagonist activity at human adenosine receptor A2A expressed in CHO cell membranes assessed as inhibition of NECA-induced increase of cAMP accumulation preincubated for 10 mins followed by NECA addition measured after 10 mins by GloSensor cAMP assay; format: functional, cell-based; in short: as §1
[6] = test system: SH-SY5Y; experiment: Cytotoxicity against human SH-SY5Y cells assessed as increase in cell viability at 0.5 to 30 nM after 24 hrs by Celltiter-Glo luminescent assay; format: cell-based; settings: 0.03 µM
[7] = test system: SH-SY5Y; experiment: Neuroprotective activity against MPP+-induced toxicity in human SH-SY5Y cells assessed as increase in cell viability at 15 nM pretreated for 1 hr followed by MPP+ addition measured after 24 hrs in the presence of human adenosine receptor A2A agonist CGS21680 by Celltiter-Glo luminescent assay; format: functional, cell-based
In short: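 SH-SY5Y cells were given MPP+ (1.5 mM, 24 h) plus test agent at 15 nM, together with the A2A agonist CGS21680 at 10 to 100 nM, and cell viability was then measured.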

[8] = test system: SH-SY5Y; experiment: Neuroprotective activity against MPP+-induced toxicity in human SH-SY5Y cells assessed as increase in cell viability at 15 nM pretreated for 1 hr followed by MPP+ addition measured after 24 hrs by Celltiter-Glo luminescent assay; format: functional, cell-based
In short: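 SH-SY5Y human neuroblastoma cells were exposed to MPP+ at 1.5 mM for 24 h, with test agent present, and cell viability was then measured. The MPP+ level was chosen from a pilot range of 50 μM to 3 mM over 24 h.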

Row | Ki [1] | IC50 [2] | Ki [3] | Ki [4] | IC50 [5] | SMILES | Activity [6] | Activity [7] | Activity [8]
1 | 45 nM | > 30000 nM | 53 nM | 45 nM |  | Nc1nc(-c2ccc(O)cc2)cn2c(=O)n(-c3ccccc3)nc12 |  |  | 
2 | 129 nM | > 30000 nM | 0.37 nM | 387 nM |  | O=c1[nH]c(-c2ccccc2)cn2c(=O)n(-c3ccc(O)cc3)nc12 |  |  | 
3 | 44 nM | > 30000 nM | 42 nM | 6.8 nM |  | COc1cccc(-c2cn3c(=O)n(-c4ccccc4)nc3c(N)n2)c1 |  |  | 
4 | > 30000 nM | > 30000 nM | 50 nM | > 30000 nM |  | COc1ccc(-n2nc3c(=O)[nH]c(C)cn3c2=O)cc1 |  |  | 
5 | 20 nM | > 30000 nM | 117 nM | 78 nM |  | COc1ccc(-n2nc3c(N)nc(-c4ccccc4)cn3c2=O)cc1 |  |  | 
6 | > 30000 nM | > 30000 nM | > 30000 nM | 10.6 nM |  | C#CCOc1ccc(-c2cn3c(=O)n(-c4ccccc4)nc3c(N)n2)cc1 |  |  | 
7 | > 30000 nM | > 30000 nM | > 30000 nM | > 30000 nM |  | COc1cccc(-c2cn3c(=O)n(-c4ccccc4)nc3c(=O)[nH]2)c1 |  |  | 
8 | 18 nM | > 30000 nM | 429 nM | 138 nM |  | Nc1nc(-c2ccccc2)cn2c(=O)n(-c3ccc(O)cc3)nc12 |  |  | 
9 | 1000 nM | > 30000 nM | 5160 nM | 1320 nM |  | Cc1cn2c(=O)n(-c3ccc(O)cc3)nc2c(N)n1 |  |  | 
10 | > 30000 nM | > 30000 nM | > 30000 nM |  |  | CCCOc1ccc(-c2cn3c(=O)n(-c4ccccc4)nc3c(N)n2)cc1 |  |  | 
11 | > 30000 nM | > 30000 nM | > 30000 nM | 2.9 nM | 98 nM | CCOc1ccc(-c2cn3c(=O)n(-c4ccccc4)nc3c(N)n2)cc1 |  |  | 
12 | 8.9 nM | > 30000 nM | 650 nM | 3480 nM |  | Nc1ccc(-n2nc3c(N)nc(-c4ccccc4)cn3c2=O)cc1 |  |  | 
13 | 5740 nM | > 30000 nM | 229 nM |  |  | Cc1cn2c(=O)n(-c3ccc(O)cc3)nc2c(=O)[nH]1 |  |  | 
14 | > 30000 nM | > 30000 nM | 96 nM | > 30000 nM |  | O=c1[nH]c(-c2ccccc2)cn2c(=O)n(-c3ccccc3)nc12 |  |  | 
15 | 2140 nM | > 30000 nM | 5200 nM | > 30000 nM |  | COc1ccccc1-n1nc2c(=O)[nH]c(-c3ccccc3)cn2c1=O |  |  | 
16 | 8.1 nM | > 30000 nM | > 30000 nM | 402 nM |  | Nc1nc(-c2ccccc2)cn2c(=O)n(-c3ccc([N+](=O)[O-])cc3)nc12 |  |  | 
17 | 1740 nM | > 30000 nM | 255 nM | 1040 nM |  | COc1ccc(-n2nc3c(N)nc(C)cn3c2=O)cc1 |  |  | 
18 | > 30000 nM | > 30000 nM | > 30000 nM | > 30000 nM |  | Nc1nc(-c2ccc(OCC3CCC3)cc2)cn2c(=O)n(-c3ccccc3)nc12 |  |  | 
19 | 698 nM | > 30000 nM | 1050 nM | 4070 nM |  | O=c1[nH]c(-c2cccc(O)c2)cn2c(=O)n(-c3ccccc3)nc12 |  |  | 

Row | Ki [1] | IC50 [2] | Ki [3] | Ki [4] | IC50 [5] | SMILES | Activity [6] | Activity [7] | Activity [8]
20 | 45 nM | > 30000 nM | 67 nM | 5.1 nM |  | C#CCOc1cccc(-c2cn3c(=O)n(-c4ccccc4)nc3c(N)n2)c1 |  |  | 
21 | 13 nM | > 30000 nM | 11 nM | 10 nM |  | Nc1nc(-c2ccccc2)cn2c(=O)n(-c3ccccc3)nc12 |  |  | 
22 |  | > 30000 nM | 1560 nM | 47 nM |  | Nc1nc(-c2ccccc2)cn2c(=O)n(-c3ccccc3O)nc12 |  |  | 
23 | > 30000 nM | > 30000 nM | > 30000 nM | > 30000 nM |  | Nc1nc(-c2cccc(OCc3ccccc3)c2)cn2c(=O)n(-c3ccccc3)nc12 |  |  | 
24 | > 30000 nM | > 30000 nM | 214 nM | > 30000 nM |  | COc1ccc(-n2nc3c(=O)[nH]c(-c4ccccc4)cn3c2=O)cc1 |  |  | 
25 | 67 nM | > 30000 nM | 4370 nM | 485 nM |  | Cc1cn2c(=O)n(-c3ccccc3)nc2c(N)n1 |  |  | 
26 | 14 nM | > 30000 nM | 134 nM | 3.5 nM |  | Nc1nc(-c2cccc(O)c2)cn2c(=O)n(-c3ccccc3)nc12 |  |  | 
27 | 616 nM | > 30000 nM | 207 nM | > 30000 nM |  | O=c1[nH]c(-c2ccc(O)cc2)cn2c(=O)n(-c3ccccc3)nc12 |  |  | 
28 | 3700 nM | > 30000 nM | > 30000 nM | 708 nM |  | Nc1nc(-c2ccc(OCc3ccccc3)cc2)cn2c(=O)n(-c3ccccc3)nc12 |  |  | 
29 | > 30000 nM | > 30000 nM | > 30000 nM | 7.2 nM | 180 nM | COc1ccc(-c2cn3c(=O)n(-c4ccccc4)nc3c(N)n2)cc1 | Non-Toxic | inactive | Active
30 | 1480 nM | > 30000 nM | 21600 nM | > 30000 nM |  | O=c1[nH]c(-c2ccccc2)cn2c(=O)n(-c3ccccc3O)nc12 |  |  | 
31 | > 30000 nM | > 30000 nM | > 30000 nM | 7.4 nM |  | CC(C)Oc1ccc(-c2cn3c(=O)n(-c4ccccc4)nc3c(N)n2)cc1 |  |  | 
32 | > 30000 nM | > 30000 nM | > 30000 nM | > 30000 nM |  | Cc1ccc(-c2cn3c(=O)n(-c4ccccc4)nc3c(=O)[nH]2)cc1 |  |  | 
33 | 247 nM | > 30000 nM | 392 nM | 309 nM |  | COc1ccccc1-n1nc2c(N)nc(-c3ccccc3)cn2c1=O |  |  | 
34 | > 30000 nM | > 30000 nM | > 30000 nM | > 30000 nM |  | Nc1nc(-c2ccc(OCC3CC3)cc2)cn2c(=O)n(-c3ccccc3)nc12 |  |  | 
35 | 247 nM | > 30000 nM | 63 nM | 415 nM |  | Nc1ccc(-n2nc3c(=O)[nH]c(-c4ccccc4)cn3c2=O)cc1 |  |  | 
36 | > 30000 nM | > 30000 nM | > 30000 nM | > 30000 nM |  | Cc1ccc(-c2cn3c(=O)n(-c4ccccc4)nc3c(N)n2)cc1 |  |  | 
37 | > 30000 nM | > 30000 nM | 60 nM | > 30000 nM |  | Cc1cn2c(=O)n(-c3ccccc3)nc2c(=O)[nH]1 |  |  | 
38 | > 30000 nM | > 30000 nM | > 30000 nM | > 30000 nM |  | COc1ccc(-c2cn3c(=O)n(-c4ccccc4)nc3c(=O)[nH]2)cc1 |  |  | 
